Hits are enriched below; roughly 2.7% of the tested compounds scored in any of these assays.
ARFGAP1 inh: inhibitors of rat ARFGAP1 GAP activity, primary screen, biochemical, fluorescence polarization, GDP tracer | ADP-ribosylation factor GTPase-activating protein 1 (Rattus norvegicus), Q62848 | inhibition, % at 16.5 µM | 360,000 tested, 0.26% active | Arfgap1-stimulated ARF1 GTP hydrolysis, GDP FP detection | AID 651572, 2012;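 active means inhibition above a per-plate limit, mean inhibition of low control wells plus 3 SD, cut at about 25% in these data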;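 further: 0% = DMSO wells with enzyme and 100% = wells lacking Arfgap1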
Target sequence (Q62848 1-136 limits assumed): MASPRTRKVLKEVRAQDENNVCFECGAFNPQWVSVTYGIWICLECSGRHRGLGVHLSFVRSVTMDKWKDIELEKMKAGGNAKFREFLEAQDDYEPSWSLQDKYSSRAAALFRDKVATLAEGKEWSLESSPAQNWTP
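Replicates: Single well per compound | Assay system: Truncated rat Arfgap1 GAP domain | Control set: No-Arfgap1 wells (100%) versus DMSO full-reaction wells (0%) | Times: Enzyme reaction 120 min at 25 °C after 20 min preincubation | Reagent: Human ARF1(Δ1-17)-GTP substrate | Measured by: Tracer-displacement fluorescence polarization with EDTA stop, 620/688 nm | Measure: Percent inhibition of Arfgap1-stimulated GTP hydrolysis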
sPLA2-III inh: human group III sPLA2 inhibitors, primary screen, biochemical, QFRET, BODIPY PC-A2 liposome substrate; Group 3 secretory phospholipase A2 (Homo sapiens), Q9NZ20; QFRET BODIPY PC-A2 liposome hydrolysis, fluorescence; inhibition, % at 12.2 µM; 370,000 tested, 0.56% active;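 active means inhibition above mean plus 3 SD of compounds lying within the high and low control bounds, cut at about 19% in these data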;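 further: 0% = median of test compound wells and 100% = no enzyme DMSO wells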
bovine MsrA act: bovine MsrA enzyme activators, primary screen, biochemical, absorbance, HTS | purified bovine MsrA, absorbance read-out | activation, % at 10.6 µM | 360,000 tested, 0.3% active | Methionine sulfoxide reductase A (Bos taurus); in the data active means activation above about 7.5%;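 further: 0% = vehicle and 100% = reference activator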
MsrA inhibitor: bovine MsrA enzyme inhibitors, primary screen, biochemical, absorbance, HTS; Methionine sulfoxide reductase A (Bos taurus); purified bovine MsrA, absorbance read-out; inhibition, % at 15.5 µM; 360,000 tested, 0.75% active; AID 651718, 2012; in the data active means inhibition above about 4.5%;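 further: 0% = vehicle wells with enzyme and 100% = reference inhibitor wells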
NR1D1 modulator: modulators of Rev-erb alpha DNA binding, primary screen, biochemical, FITC-DNA, fluorescence polarization, uHTS. 370,000 tested, 0.79% active. Rev-erbα–FITC-DNA binding, 90 min. Nuclear receptor subfamily 1 group D member 1 (Homo sapiens), P20393. activity, % at 10 µM;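 active means activity above about 14%, limit read from the data; passing the limit was not always enough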;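 further: 0% = DMSO wells with 35 nM protein and 100% = DMSO wells with 750 nM protein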
ASAP1 inh: inhibitors of human ASAP1 ArfGAP activity, primary screen, biochemical, fluorescence polarization. ASAP1-stimulated ARF1 GTP hydrolysis, GDP FP detection. inhibition, % at 16.5 µM. 360,000 tested, 0.19% active. Arf-GAP with SH3 domain, ANK repeat and PH domain-containing protein 1 (Homo sapiens), …; in the data active means inhibition above about 25%;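 further: 0% = vehicle with enzyme and substrate and 100% = no enzyme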
Target sequence (Q9ULH1 325-724 limits assumed): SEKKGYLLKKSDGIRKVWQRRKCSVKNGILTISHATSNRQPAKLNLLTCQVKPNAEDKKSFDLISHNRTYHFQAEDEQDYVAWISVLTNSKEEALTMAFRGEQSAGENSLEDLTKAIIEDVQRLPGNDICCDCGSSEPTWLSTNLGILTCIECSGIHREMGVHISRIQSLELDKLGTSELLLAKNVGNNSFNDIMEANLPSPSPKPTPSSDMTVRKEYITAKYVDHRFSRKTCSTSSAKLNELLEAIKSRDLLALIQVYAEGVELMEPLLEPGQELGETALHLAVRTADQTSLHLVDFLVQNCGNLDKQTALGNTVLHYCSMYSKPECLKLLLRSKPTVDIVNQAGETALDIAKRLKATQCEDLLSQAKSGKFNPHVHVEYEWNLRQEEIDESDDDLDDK
Rev-erbA confirm: modulators of Rev-erb alpha DNA binding, confirmation, biochemical, FITC-DNA, fluorescence polarization, single point | shares compounds with NR1D1 modulator | 90 min | activation, % at 25 µM | 3,000 tested, 61% active | AID 1259319, 2017;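 active means activation at or above a set limit, or at least 3 SD above the negative control mean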;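 further: 0% = 35 nM protein with DMSO and 100% = 750 nM protein high control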
RORg counter: modulation of RORgamma DNA binding, dose response, counter-screen for Rev-erb alpha modulator project, biochemical, fluorescence polarization, FITC-DNA; shares compounds with NR1D1 modulator; purified RORgamma protein-FITC-DNA binding; IC50, µM; 910 tested, 8% active;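 active means Compounds whose fitted half-maximal concentration for disrupting protein-DNA binding is below 10 micromolar; the record names Rev-erb in its text, so the target is in doubt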
Active calls of the source: *; i = inactive; . = no result shown.

SMILES	ARFGAP1 inh	sPLA2-III inh	bovine MsrA act	MsrA inhibitor	NR1D1 modulator	ASAP1 inh	Rev-erbA confirm	others
C#CCn1c(=NC(=O)c2ccc(Br)s2)sc2cccc(OC)c21	-5	-4	-2	1	27*	-11	43*	RORg counter=i
O=C1CCCc2nc(N3CCN(c4ccccc4)CC3)ncc21	-8	1	-7	-1	24*	-2	18*
O=C(OCc1cn(Cc2ccc(F)cc2)nn1)N1CCOCC1	.	3	.	.	-5	.	.
O=C1c2c(Br)c(Br)c(Br)c(Br)c2C(=O)N1c1ccccn1	-8	6	-5	1	276*	-8	391*	RORg counter=>40
O=C(CC1C=CCC1)OCCN1CCN(C2CN(Cc3cn(Cc4ccccc4Cl)nn3)S(=O)(=O)C2)CC1 (stereo not drawn)	.	1	.	.	-1	.	.
CCCNC(=O)c1nn2c(C(F)(F)F)cc(-c3ccccc3)nc2c1Br	-7	4	-3	-1	28*	9	21*
CCCCn1c(SC(C)C(=O)NCC2CCCO2)nc2cc(C(=O)OC)ccc2c1=O (stereo not drawn)	-7	9	-3	-1	40*	2	32*	RORg counter=>40
Cc1cccc(C)c1NC(=O)CSc1ncnc2[nH]ncc12	-17	4	-1	1	23*	5	18*
Cc1ccc2nc(-c3cc(-c4ccccc4)no3)cn2c1	9	-4	-3	0	37*	8	19*
Clc1cccc(Cl)c1/C=N/Nc1c(Cl)cncc1Cl	-1	13	-13	0	-3	-12	.
Cc1ccc(-c2nc3cc(Br)cnc3nc2-c2ccc(C)cc2)cc1	-1	-2	-2	-1	26*	12	16
Cc1cc(C(=O)N2CCC2(C)C(=O)O)nn1C(C)(C)C (stereo not drawn)	16	6	1	1	0	-10	.
CN1C(=O)c2ccc(N3CCCC3)cc2C1=O	-8	1	-3	1	2	-6	.
CCc1nonc1NC(=O)c1oc2cc(Br)ccc2c1C	-1	2	-8	1	17*	3	9
CC(=O)c1sc(NC(=O)CCCOc2ccc(Cl)cc2)nc1C	14	-6	0	-2	15*	3	12
O=C(NCCNC(=O)c1ccc(-c2cccc(Cl)c2)o1)c1cnccn1	-8	8	-5	2	2	7	.
CCN1CCN(C(=O)c2cc(COc3ccc(F)c(F)c3)on2)[C@@H](C)C1=O	-3	-2	0	0	-5	4	.
CC(=O)Nc1ccc(O)c(-c2nc3ccccc3s2)c1	-1	-5	-4	1	231*	-2	385*	RORg counter=>40
O=C(OCC#CCSc1nnc(-c2cccc3ccccc23)o1)C1CCC1	.	-5	.	.	0	.	.
O=C1N=C(N2CCN(c3ccccc3)CC2)S/C1=C/c1cccs1	10	-11	-6	2	-2	0	.
Cc1cccc(NC(=O)CN(C)C(=O)c2ccc(N3CCCCCC3)c([N+](=O)[O-])c2)c1C	1	-4	0	0	17*	-7	-4
COC(=O)c1c(-c2cccnc2)csc1NC(=O)c1ccc2c(c1)OCO2	5	1	-7	0	20*	-7	-8
Cc1cc(O)cc(O)c1/C=N/NC(=O)c1ccc2c(c1)OCCO2	19	4	-4	4	7	13	.
COCc1cc(C)nc(Nc2ccc(C)c(C)c2)c1C#N	-7	4	-2	2	25*	9	11
COc1cccc(CC(=O)Nc2sc3c(c2C(N)=O)CCCC3)c1	6	-4	-1	2	29*	-3	2
SMILES	ARFGAP1 inh	sPLA2-III inh	bovine MsrA act	MsrA inhibitor	NR1D1 modulator	ASAP1 inh	Rev-erbA confirm	others
COc1ccc(OC)c(C2NC(=O)c3sc(=S)n(-c4ccccc4)c3N2)c1 (stereo not drawn)	2	-43	-4	0	39*	5	15
O=C(CNC(=O)c1ccccc1)NCC(=O)OCC(=O)c1ccc(F)cc1	-6	3	-4	-2	-6	-3	.
CC(=O)Nc1c(C)ccc(CNC(=O)COc2ccc(F)cc2)c1C	-10	-4	-6	-1	6	10	.
COC1=C[C@H](C(=O)NCCNC(C)=O)[C@@]2(C)Cc3ccccc3[C@H]2CC1=O	.	4	.	.	-2	.	.
COCCN(Cc1cc2cc(C)ccc2n2nnnc12)C(=S)Nc1ccccc1C	10	2	-8	0	87*	0	40*	RORg counter=>40
COC(=O)[C@]12C[C@H](CC(=O)NCc3cccs3)C(=O)N(Cc3ccc(Cl)cc3Cl)C1=C[C@H](C(C)(C)C)O[C@@H]2C	.	-7	.	.	5	.	.
CC1CN(C(=O)/C=C/c2cccc([N+](=O)[O-])c2)CC(C)O1 (stereo not drawn)	5	1	-5	1	-2	-7	.
COCc1cc(C)nc2sc(C(=O)Nc3ccccc3F)c(N)c12	0	1	-5	-1	2	7	.
COc1ccc(C)cc1NC(=O)NNC(=O)c1cc2ccccc2cc1O	-7	14	-13	0	2	13	.
O=C(CSc1ncccc1-c1nc2ccccc2[nH]1)N1CCc2ccccc21	14	-4	0	0	28*	22	25*
O=S(=O)(c1ccccc1)N1CCN(Cc2ccccc2)c2ccccc21	-8	7	-9	2	25*	-9	17*
CN(Cc1ccccc1)C(=O)OCc1cn(Cc2ccccc2)nn1	.	-2	.	.	0	.	.
N#Cc1c(-c2ccccc2)cc(-c2ccccc2)nc1SCc1nnc(-c2ccccc2)o1	9	8	0	0	50*	2	24*
Nc1cccc(N=[N+]([O-])c2cccc(N)c2)c1	14	9	-3	2	5	-9	.
Cc1cc(=O)oc2c(C(=O)/C=C/c3ccccc3)c(O)ccc12	3	3	-4	-1	7	-4	.
